Published values collected from several papers.
Lines come from different studies, so protocols differ.
Target: Serine/threonine-protein kinase PAK 6 (PAK6, Homo sapiens, UniProt Q9NQU5)

CCC(=N\O)/C(C)=C/c1ccc(F)cc1 — remaining binding (cell-free assay; competition with immobilised ligand; 1 µM): 100%
Cn1c(=O)n(-c2ccc(C(C)(C)C#N)cc2)c2c3cc(-c4cnc5ccccc5c4)ccc3ncc21 — remaining activity (enzyme activity; inhibitor; 10 µM): 105%
O=C1Nc2ccc(Cl)cc2C1=Cc1cc(Cl)c(O)c(Cl)c1 — remaining signal (cell-free assay; 0.5 µM): 97%
FC(F)(F)Oc1cccc(-c2cnc3ccc(-c4ccncc4)nn23)c1 — activity vs control (enzyme activity; inhibitor; radiometric; 1 µM): 97%
COc1cc(Cl)c(C(=O)N[C@@H](CN[C@H]2CC[C@@H](N)CC2)Cc2ccc(C#N)cc2)cc1-c1ccc(CN[C@H](C)c2ccc(C)cc2)o1 — remaining activity (enzyme activity; inhibitor; 1 µM): 95%
COc1cc2ncnc(Nc3ccc(Oc4ccccc4)c(C)c3C)c2cc1OC — inhibition (enzyme activity; inhibitor; 1 µM): -6%
CN(C)c1nccc(-c2cnn3ncccc23)n1 — remaining binding (binding; 1 µM): 100%
CC(C)(C)c1nc2c(s1)c1nc(N)ncc1c1ccc(NS(=O)(=O)c3c(F)cccc3F)c(F)c12 — remaining activity (enzyme activity; inhibitor; radiometric; 1 µM): 89%
O=C(O)[C@@H]1[C@@H](Cn2nnc3ccccc3c2=O)CC[C@H]1C(=O)c1ccc(OCCC2CCOCC2)cc1 — remaining binding (cell-free assay; competition with immobilised ligand; 1 µM): 99%
Nc1nc(Nc2ccccc2)sc1C(=O)c1c(F)cccc1F — remaining activity (enzyme activity; inhibitor; 10 µM): 87%
Cn1cc(Cl)c2c(Oc3c(F)cc(Nc4cc(Cl)nc(N)n4)cc3F)ccnc21 — remaining binding (cell-free assay; competition with immobilised ligand; 0.1 µM): 100%
Cc1ccc(NC(=O)c2ccc(C)c(C(F)(F)F)c2)cc1C#Cc1nn(C2CCC(O)CC2)c2ncnc(N)c12 (centres unmarked) — remaining signal (cell-free assay; 10 µM): 92%
Cc1ccc(Nc2nccc(N(C)c3ccc4c(C)n(C)nc4c3)n2)cc1S(N)(=O)=O — remaining signal (cell-free assay; inhibitor; 0.5 µM): 105%
CCOCCn1cc(C(=O)Nc2ccc(-n3nc(-c4cccnc4)cc3C(F)(F)F)cn2)ccc1=O — remaining binding (cell-free assay; competition with immobilised ligand; 1 µM): 100%
Cc1cc(NC(=O)c2cccc3cc(-c4cccc5[nH]nc(N)c45)ccc23)ccc1F — activity vs control (enzyme activity; inhibitor; 0.1 µM): 104%
CCCOc1ccc([C@@H]2[C@@H](C(=O)O)[C@H](c3ccc4c(c3)OCO4)CN2CC(=O)Nc2c(CC)cccc2CC)cc1 — remaining binding (cell-free assay; competition with immobilised ligand; 1 µM): 83%
CNC(=O)c1cc(Oc2ccc(NC(=O)Nc3ccc(Cl)c(C(F)(F)F)c3)cc2)ccn1 — inhibition (enzyme activity; inhibitor; 10 µM): -29%
COc1cc(Nc2cnc(C#N)c(O[C@H](C)CN(C)C)n2)ncc1-c1cnn(C)c1 — remaining activity (enzyme activity; inhibitor; radiometric; 1 µM): 77%
O=C(NCCCC1CCCCC1)c1ccc(CNC(=O)c2cnn(-c3ccccc3)c2C(F)(F)F)cc1 — remaining binding (cell-free assay; competition with immobilised ligand; 0.1 µM): 100%
O=C(Nc1cnn(-c2csc(C(=O)NC3COC3)c2)c1)Nc1ccccc1Cl — remaining activity (enzyme activity; inhibitor; 5 µM): 131%
